Only some compounds are listed: those with a hit (about 29% of all), similar ones and a draw of the others.
Ecoli WT expand – E. coli BW25113 growth inhibition, expanded screen; OD600 absorbance; 98,000 compounds, 0.15% hits; AID 710; growth inhibition, % at 100 µM;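 active = growth inhibition above about 50% at one test dose, limit read from the data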;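 note: growth measured after 20 h incubation at 37 °C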
CYP2C19 inh – inhibitors of human CYP2C19. inhibition, % at 5 µM. 96,000 compounds, 21% hits. CYP2C19 Supersomes, luciferin-H EGE luminescence, 30 min;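 active = CYP2C19 inhibition above a set limit at 5 µM in the primary screen, cut at about 50% in these data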;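 note: plate controls were negative control wells for no effect and 2.5 mM tranylcypromine positive control for full effect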
Target sequence (P33261 whole entry, looked up): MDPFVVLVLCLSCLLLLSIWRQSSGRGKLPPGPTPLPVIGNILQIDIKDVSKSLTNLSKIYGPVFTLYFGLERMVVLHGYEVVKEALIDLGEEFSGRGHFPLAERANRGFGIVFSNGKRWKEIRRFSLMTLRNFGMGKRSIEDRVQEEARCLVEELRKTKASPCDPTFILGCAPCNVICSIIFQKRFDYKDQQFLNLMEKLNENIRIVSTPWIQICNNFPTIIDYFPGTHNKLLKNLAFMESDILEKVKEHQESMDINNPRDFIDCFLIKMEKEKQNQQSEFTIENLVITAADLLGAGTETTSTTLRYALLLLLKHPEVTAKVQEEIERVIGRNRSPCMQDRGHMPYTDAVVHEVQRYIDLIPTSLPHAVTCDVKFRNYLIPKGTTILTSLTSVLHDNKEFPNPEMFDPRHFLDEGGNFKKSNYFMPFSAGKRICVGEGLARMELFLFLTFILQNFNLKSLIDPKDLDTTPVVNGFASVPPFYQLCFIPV
CYP2C9 inh – inhibitors of human CYP2C9 | inhibition, % at 5 µM | 96,000 compounds, 20% hits | CYP2C9 Supersomes, luciferin-H conversion, luminescence | P11712 | AID 777;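 active = blocking of liver enzyme CYP2C9 beyond about 50% at 5 µM, limit read from the data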
tolC growth inh – E. coli tolC mutant growth inhibition; E. coli BW25113 tolC mutant growth, OD615; growth inhibition, % at 10 µM (by protocol); 65,000 compounds, 2.2% hits;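 active = growth inhibition at or above a cutoff equal to the mean over every tested compound plus 3 SD, cut at about 60% in these data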;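 note: growth measured after 20 h incubation at 37 °C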
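System: E. coli ΔtolC::kan strain BW25113; Buffer or medium: LB broth supplemented with 50 µg/mL kanamycin; Compound: 10 µM final, single dose; Incubation: bacterial growth with compound for 20 h at 37 °C; Signal: A615 absorbance measurement; Evaluation: growth inhibition in percent.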
CYP2C19 act – cytochrome P450 2C19 (human) activation; AID 1025; recombinant CYP2C19, luciferin-H EGE luminescence; stronger effect = higher value; 0 = fully inhibited enzyme, 1 = untreated enzyme; activation factor at 5 µM; P33261; 96,000 tested, under 10 active;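 active = activation factor of at least 2 at 5 µM in the primary screen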;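 note: 0 = wells with 2.5 mM tranylcypromine and 1 = vehicle-only wells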
CYP2C9 act – CYP2C9 (human) activation. recombinant CYP2C9, luciferin-H conversion, luminescence; stronger effect = higher value; factor 1 = untreated enzyme, 0 = blocked. 96,000 compounds, 1.4% hits. AID 1024. activation factor at 5 µM;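 active = activation factor of 2 or more for CYP2C9 at a 5 µM dose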;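 note: 0 = sulfaphenazole-blocked wells and 1 = vehicle-only wells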
Active calls of the source: *; x = no result shown.

SMILES | Ecoli WT expand | CYP2C19 inh | CYP2C9 inh | tolC growth inh | CYP2C19 act | CYP2C9 act
C=CCOC(=O)C(C#N)c1nc2ccccc2nc1N1CCN(c2ccccc2OC)CC1 (stereo not given) | -24 | 31 | 72* | 5 | 0.7 | 0.3
CC1(C)CC(=O)C(C=NCCO)=C(O)C1 | 6 | -5 | -13 | -15 | 1.1 | 1.1
COC(=O)c1ccc(NC(=O)c2ccccc2NS(C)(=O)=O)cc1 | 3 | 23 | 66* | 14 | 0.8 | 0.3
CC(C(=O)Nc1ccc(S(=O)(=O)N2CCCC2)cc1)N1CCN(C(=O)c2ccco2)CC1 (stereo not given) | -5 | 13 | 64* | x | 0.9 | 0.4
Cn1c(NC(=O)c2cc(-c3ccc4c(c3)OCO4)nc3ccccc23)cc(=O)n(C)c1=O | -7 | 30 | 73* | 27 | 0.7 | 0.3
Cc1ccc(C)c(N2CCN(C(=O)CN(C)S(=O)(=O)c3ccc4c(c3)CCC(=O)N4)CC2)c1 | 4 | 51* | 82* | 17 | 0.5 | 0.2
Cc1ccc(C)c(S(=O)(=O)N2CCN(CC(=O)N3CCc4ccccc4C3)CC2)c1 | 7 | 81* | -242 | x | 0.2 | 3.4*
Cc1ccc(C)n1-c1cccc(C(=O)O)c1 | -8 | 9 | 9 | -11 | 0.9 | 0.9
CC1Cc2nc(SCC(=O)Nc3ccc(F)cc3F)n(C)c(=O)c2S1 (stereo not given) | x | 27 | 53* | -4 | 0.7 | 0.5
COc1ccc(C(=O)Cc2cc(OC)c(OC)cc2[N+](=O)[O-])c(OC)c1 | 2 | 14 | -38 | x | 0.9 | 1.4
COc1cccc(C(=O)Nc2ccccc2N2CCOCC2)c1 | -5 | 62* | 53* | 9 | 0.4 | 0.5
Cc1ccc(N2C(=O)N(CC(=O)NCc3ccc(Cl)cc3)C(=O)C2C)cc1 (stereo not given) | 4 | 74* | 22 | x | 0.3 | 0.8
CCCCn1c(CN(Cc2ccccc2)Cc2ccccc2)nc2c1c(=O)n(C)c(=O)n2C | x | x | x | 44 | x | x
CS(=O)(=O)N(CC(=O)O)c1cccc(Cl)c1 | -2 | 0 | -4 | -5 | 1 | 1
Cc1cc(C)c2c(=O)[nH]n(C(C)C)c2n1 | -2 | 10 | -25 | -21 | 0.9 | 1.2
Cn1nnnc1SCCNCc1ccccc1F | -1 | 79* | 41 | x | 0.2 | 0.6
Cc1cc(C)c(S(=O)(=O)N2CCC(C(N)=O)CC2)cc1C | 0 | 38 | -133 | x | 0.6 | 2.3*
COc1ccc(C)cc1NC(=O)c1cc2c(CO)cnc(C)c2oc1=N | x | x | x | -29 | x | x
CCOC(=O)c1cc(NC(=O)c2c(C)noc2C)cc(C(=O)OCC)c1 | -3 | 10 | 75* | 12 | 0.9 | 0.3
Cc1ccccc1CSCC(=O)N/N=C/c1cccs1 | 16 | 61* | 32 | x | 0.4 | 0.7
COC(=O)c1ccc(Cn2cnc3c(sc4nc(N5CCOCC5)c5c(c43)CCCC5)c2=O)o1 | -8 | 22 | 52* | 6 | 0.8 | 0.5
COc1ccc(NC(=S)NNC(=O)Cn2nc([N+](=O)[O-])cc2C)cc1 | 2 | -11 | -11 | x | 1.1 | 1.1
CCOc1c(CNCCN2CCOCC2)cccc1OC | 5 | 21 | -7 | x | 0.8 | 1.1
COc1cccc(CSc2nnc(-c3ccco3)n2C)c1 | -5 | 95* | 17 | -11 | 0.1 | 0.8
CC(=O)c1cccc(NC(=O)c2nccnc2C(=O)O)c1 | -9 | -2 | 7 | -22 | 1 | 0.9
SMILES | Ecoli WT expand | CYP2C19 inh | CYP2C9 inh | tolC growth inh | CYP2C19 act | CYP2C9 act
CCOC(=O)C1CCCN(C(=O)c2cc(Nc3ccc(OC)cc3OC)nc3ccccc23)C1 (stereo not given) | -19 | 64* | 98* | x | 0.4 | 0
O=C(Nc1ccncc1)c1cc(F)cc(F)c1 | 11 | 86* | 41 | x | 0.1 | 0.6
COc1ccc(CNC(=O)c2csc(Cc3ccc(Cl)cc3)n2)cc1 | -15 | 57* | 62* | x | 0.4 | 0.4
Cc1oc2c(C)c(O)ccc2c(=O)c1-c1cnn(-c2ccccc2)c1 | 0 | 18 | 1 | x | 0.8 | 1
CC(CN(C)Cc1ccccc1)OC(=O)c1ccc2c(c1)OCCO2 (stereo not given) | 2 | 30 | 30 | -6 | 0.7 | 0.7
Cc1sc(-c2ccccn2)nc1OC(=O)c1ccc(Cl)cc1 | 3 | -10 | -3 | x | 1.1 | 1
COc1ccc(CN2C(=O)c3cccnc3C2Nc2cc(Cl)ccc2OC)cc1 (stereo not given) | 3 | 63* | 48 | 10 | 0.4 | 0.5
O=c1c2ccc(Cl)cc2[nH]c(=S)n1Cc1cccnc1 | 5 | 56* | 44 | x | 0.4 | 0.6
COC(=O)c1ccc(CS(=O)(=O)c2ccc(C)cc2)cc1 | -6 | 32 | 58* | x | 0.7 | 0.4
COc1cccc2cc(-c3nnc(SCC(=O)Nc4nc(C)cs4)n3C)oc12 | -8 | 19 | 13 | -7 | 0.8 | 0.9
Cc1ccc(CN2CCC(C(=O)NCCC(C)C)CC2)o1 | 0 | 4 | 13 | -8 | 1 | 0.9
Cc1nn(C)c(C)c1S(=O)(=O)NCc1cccs1 | 3 | 11 | -4 | -11 | 0.9 | 1
Cc1cc(C(F)(F)F)nc(NCc2cccnc2)n1 | -8 | x | x | 13 | x | x
Cc1cccc(/C=C/C(=O)c2cc(Br)ccc(=O)c2O)c1 | 27 | 8 | 22 | x | 0.9 | 0.8
O=C(NCc1cccc(C(F)(F)F)c1)C1CCCN(c2ncccn2)C1 (stereo not given) | 6 | 46 | 2 | -9 | 0.5 | 1
S=C(Nc1ccccn1)c1ccccn1 | 29 | 66* | 51* | -5 | 0.3 | 0.5
COc1ccccc1C(=O)NC(C)C(c1cccs1)N1CCN(C)CC1 (stereo not given) | x | x | x | -12 | x | x
COc1cc(C2C(C#N)=C(N)Oc3cc(C)n(Cc4ccccn4)c(=O)c32)cc2c1OCO2 (stereo not given) | x | x | x | 7 | x | x
Cc1ccc(C)c(CN2C(=O)C(C)Oc3ccc(C)cc32)c1 (stereo not given) | -11 | 43 | 9 | -16 | 0.6 | 0.9
O=C(Nc1nc2ccccc2[nH]1)C1CC(=O)N(c2ccc3c(c2)OCCO3)C1 (stereo not given) | -3 | 59* | 62* | 1 | 0.4 | 0.4
COC(=O)c1cc(=O)[nH]c(SCc2cccc(C)c2)n1 | x | x | x | 10 | x | x
CC12CC3(C)CC(C)(C1)CC(C(=O)Nc1nn[nH]n1)(C2)C3 | 11 | 54* | 15 | x | 0.5 | 0.9
Cc1ccc(CNC(=O)COC(=O)c2c(C)noc2C)cc1 | -6 | 86* | 6 | -14 | 0.1 | 0.9

Screening data from PubChem BioAssay.
